ChEMBL document CHEMBL1141391 (J Med Chem, 2007)

What was measured:
[1] = Inhibition of growth in epothilone A resistant 1A9-A8 T-beta-274I mutant cell line after 72 hrs by SRB assay; type: functional, cell-based; conditions: Homo sapiens, 1A9, 72 h
[2] = test system: PC-3; test: Cytotoxicity against PC3 cell line by MTT assay; type: cell-based; conditions: Homo sapiens
[3] = target: Tubulin (Homo sapiens) (UniProt P68371+Q9H4B7+P0DPH7+P68366+Q13509+Q71U36+P04350+Q3ZCM7+P07437+P68363+Q9BQE3+Q6PEY2+Q13885+Q9BVA1+Q9BUF5); test: Induction of GTP-tubulin polymerization; type: protein-complex assay
How it was run: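 ED50 for induction of tubulin assembly, read by light scattering at 350 nm or by fluorescence in a 96-well format. GTP-tubulin was used unless otherwise stated. Some samples were run with GDP-tubulin and normalized to the GTP-tubulin scale. Some values are single determinations.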

[4] = test system: 1A9/ptx-10; test: Relative resistance, IC50 for 1A9-PTX10 F-beta-270V mutant/IC50 for 1A9; type: functional, Homo sapiens
[5] = test system: 1A9; test: Inhibition of growth in 1A9 cell line after 72 hrs; type: functional, cell-based; conditions: Homo sapiens, 1A9, 72 h
[6] = test system: 1A9; test: Relative resistance, IC50 for 1A9-A8 A8 T-beta-274I mutant/IC50 for 1A9; type: functional, Homo sapiens
[7] = test system: A2780; test: Cytotoxicity against A2780 cell line; type: cell-based; conditions: Homo sapiens
[8] = test system: 1A9/ptx-10; test: Inhibition of growth in paclitaxel resistant 1A9-PTX10 F-beta-270V mutant cell line after 72 hrs by SRB assay; type: functional, cell-based; conditions: Homo sapiens, 1A9/ptx-10, 72 h

| Structure (SMILES) | IC50 [1] [nM] | IC50 [2] [nM] | ED50 [3] [nM] | Ratio IC50 [4] | IC50 [5] [nM] | Ratio IC50 [6] | IC50 [7] [nM] | IC50 [8] [nM] |
| --- | --- | --- | --- | --- | --- | --- | --- | --- |
| CC(=O)O[C@H]1C(=O)[C@@]2(C)[C@@H]3[C@H](OC(=O)c4ccccc4)[C@]4(O)C[C@H](OC(=O)[C@H](O)[C@@H](NC(=O)c5ccccc5)c5ccccc5OCC/C=C/C(=O)O[C@]35CO[C@@H]5C[C@@H]2O)C(C)=C1C4(C)C | 46.4 | 16 | 670 | 9.2 | 12.2 | 3.8 | 20 | 157 |
| CC(=O)O[C@H]1C(=O)[C@@]2(C)[C@@H]3[C@H](OC(=O)c4ccccc4)[C@]4(O)C[C@H](OC(=O)[C@H](O)[C@@H](NC(=O)c5ccccc5)c5ccccc5OCCCC(=O)O[C@]35CO[C@@H]5C[C@@H]2O)C(C)=C1C4(C)C | 66.5 | 50 | 830 | 1.8 | 18.9 | 3.5 | 18.5 | 35.9 |
| CC(=O)O[C@H]1C(=O)[C@@]2(C)[C@@H]3[C@H](OC(=O)c4ccccc4)[C@]4(O)C[C@H](OC(=O)[C@H](O)[C@@H](NC(=O)c5ccccc5)c5cccc(c5)/C=C/CCC(=O)O[C@]35CO[C@@H]5C[C@@H]2O)C(C)=C1C4(C)C | > 300 | 34 | 1600 | 21 | 12.9 | >23 | 680 | 157 |
| C=CCCC(=O)O[C@@]12CO[C@@H]1C[C@H](O)[C@@]1(C)C(=O)[C@H](OC(C)=O)C3=C(C)[C@@H](OC(=O)[C@H](O)[C@@H](NC(=O)c4ccccc4)c4cccc(C=C)c4)C[C@@](O)([C@@H](OC(=O)c4ccccc4)[C@H]21)C3(C)C | 137 | 55 | 490 | 5.5 | 13.7 | 10 | 350 | 42 |
| CC(=O)O[C@H]1C(=O)[C@@]2(C)[C@@H]3[C@H](OC(=O)c4ccccc4)[C@]4(O)C[C@H](OC(=O)[C@H](O)[C@@H](NC(=O)c5ccccc5)c5cccc(c5)OC/C=C/CCC(=O)O[C@]35CO[C@@H]5C[C@@H]2O)C(C)=C1C4(C)C | > 300 | – | – | 6.3 | 24.6 | >12 | 650 | 196 |
| CC(=O)O[C@H]1C(=O)[C@]2(C)C(O)C[C@H]3OC[C@]34OC(=O)/C=C\Cc3ccccc3[C@H](NC(=O)c3ccccc3)[C@@H](O)C(=O)O[C@H]3C[C@@](O)([C@@H](OC(=O)c5ccccc5)[C@H]42)C(C)(C)C1=C3C (stereo not given in full) | 0.27 | 2.5 | 300 | 1.8 | 0.32 | 0.84 | 0.3 | 0.13 |
| C=CCCC(=O)O[C@@]12CO[C@@H]1C[C@H](O)[C@@]1(C)C(=O)[C@H](OC(C)=O)C3=C(C)[C@@H](OC(=O)[C@H](O)[C@@H](NC(=O)c4ccccc4)c4ccccc4OCC=C)C[C@@](O)([C@@H](OC(=O)c4ccccc4)[C@H]21)C3(C)C | 148 | 128 | 420 | 18 | 1.8 | 82 | 770 | 65 |
| CC(=O)O[C@H]1C(=O)[C@@]2(C)[C@@H]3[C@H](OC(=O)c4ccccc4)[C@]4(O)C[C@H](OC(=O)[C@H](O)[C@@H](NC(=O)c5ccccc5)c5ccccc5CCCC(=O)O[C@]35CO[C@@H]5C[C@@H]2O)C(C)=C1C4(C)C | 0.44 | 2.4 | 210 | 12 | 0.07 | 6.3 | 0.5 | 1.03 |
| CC(=O)O[C@H]1C(=O)[C@@]2(C)[C@@H]3[C@H](OC(=O)c4ccccc4)[C@]4(O)C[C@H](OC(=O)[C@H](O)[C@@H](NC(=O)c5ccccc5)c5ccccc5OC/C=C\C(=O)O[C@]35CO[C@@H]5C[C@@H]2O)C(C)=C1C4(C)C | 26.5 | 15 | 280 | 17 | 7 | 3.8 | 14.5 | 126 |
